Assay [1] relates to Mycobacterium tuberculosis. Description: Antimycobacterial activity against Mycobacterium bovis BCG assessed as inhibition of microbial growth at 1 ug/ml incubated for 6 days by MABA method. Format: functional. Conditions: variant bovis BCG, 144 h, read-out: GI. An outline of the steps:
(§1)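 Microplate alamar blue assay in 7H9GC medium. Compounds dissolved in DMSO at 10 mg/mL (stock), diluted to 100, 50, 25, 10, 5, 1 and 0.5 ug/mL, each in triplicate. Frozen inoculum added at final 2.5 x 10^5 CFU/mL. Bacteria-alone and medium-alone control wells. Read by colour change and fluorescence. % inhibition = (test − M bkg)/(B − M bkg) x 100, mean of two experiments. MIC50 = lowest concentration giving ≥50% inhibition.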

In assay [2] the test system is Mycobacterium tuberculosis. Description: Antimycobacterial activity against Mycobacterium bovis BCG assessed as inhibition of microbial growth at 50 ug/ml incubated for 6 days by MABA method. Format: functional. Conditions: variant bovis BCG, 144 h, read-out: GI. The method, boiled down:
as §1

The test system of assay [3] is Mycobacterium tuberculosis. Description: Antimycobacterial activity against Mycobacterium bovis BCG assessed as inhibition of microbial growth at 100 ug/ml incubated for 6 days by MABA method. Format: functional. As to conditions: variant bovis BCG, 144 h, read-out: GI. An outline of the steps: as §1
For assay [4], the system named is Mycobacterium tuberculosis. In words: Antimycobacterial activity against Mycobacterium bovis BCG assessed as inhibition of microbial growth at 0.5 to 100 ug/ml incubated for 6 days by MABA method. Format: functional, variant bovis BCG. The method, boiled down: as §1
Assay [5] relates to Mycobacterium tuberculosis. In words: Antimycobacterial activity against Mycobacterium bovis BCG assessed as inhibition of microbial growth at 5 ug/ml incubated for 6 days by MABA method. Format: functional. As to conditions: variant bovis BCG, 144 h, read-out: GI. The method, boiled down: as §1
Assay [6] deals with Mycobacterium tuberculosis. Description: Antimycobacterial activity against Mycobacterium bovis BCG assessed as inhibition of microbial growth at 10 ug/ml incubated for 6 days by MABA method. It is filed as functional. Conditions: variant bovis BCG, 144 h, read-out: GI. An outline of the steps:
as §1

For assay [7], the system named is Mycobacterium tuberculosis. Description: Antimycobacterial activity against Mycobacterium bovis BCG assessed as inhibition of microbial growth incubated for 6 days by MABA method. It is filed as functional. As to conditions: variant bovis BCG, 144 h. An outline of the steps:
as §1

The test system of assay [8] is Mycobacterium tuberculosis. In words: Antimycobacterial activity against Mycobacterium bovis BCG assessed as inhibition of microbial growth at 0.5 ug/ml incubated for 6 days by MABA method. It is filed as functional. Conditions: variant bovis BCG, 144 h, read-out: GI. An outline of the steps: as §1

The text below walks through data of ChEMBL document CHEMBL2046352, “Discovery of novel 5-(ethyl or hydroxymethyl) analogs of 2'-'up' fluoro (or hydroxyl) pyrimidine nucleosides as a new class of Mycobacterium tuberculosis, Mycobacterium bovis and Mycobacterium avium inhibitors” (Bioorg Med Chem, 2012).

Turning to `Cc1cn([C@@H]2O[C@H](CO)[C@@H](Br)[C@@H]2O)c(=O)[nH]c1=O`, in assay [1], the inhibition of growth at 1 µg/mL turned out to be 40%.

`CCc1cn([C@@H]2O[C@H](COC(C)=O)[C@@H](OC(C)=O)[C@@H]2F)c(=O)[nH]c1=O`: the inhibition of growth at 50 µg/mL in assay [2] was 55%. In assay [3], the inhibition of growth at 100 µg/mL is 75%.

On to `CCc1cn([C@@H]2O[C@H](CO)[C@@H](O)[C@@H]2F)c(=O)[nH]c1=S`, for which, in assay [2], the inhibition of growth at 50 µg/mL amounted to 55%. Also, in assay [3], the inhibition of growth at 100 µg/mL was 65%.

Regarding `CCc1cn([C@@H]2O[C@H](CO)[C@@H](O)[C@@H]2F)c(=O)nc1N`, in assay [3], the inhibition of growth at 100 µg/mL was determined as 50%.

As to `CCc1cn2c(nc1=O)O[C@@H]1[C@H](F)[C@H]2O[C@@H]1CO`, the inhibition of growth at 50 µg/mL in assay [2] was 25%. Besides, the inhibition of growth at 100 µg/mL in assay [3] worked out at 25%.

With `CCc1cn([C@@H]2O[C@H](CO)[C@@H](N=[N+]=[N-])[C@@H]2F)c(=O)[nH]c1=O`, in assay [4], the “growth inhibition (GI)” value is 0%.

Regarding `CCc1cn([C@@H]2O[C@H](CO)[C@@H](Br)[C@@H]2F)c(=O)[nH]c1=O`, in assay [2], the inhibition of growth at 50 µg/mL was determined as 70%. In addition, the inhibition of growth at 5 µg/mL in assay [5] stood at 50%. Further, in assay [6], the inhibition of growth at 10 µg/mL is 60%. Also, the inhibition of growth at 100 µg/mL in assay [3] was 80%. The MIC50 in assay [7] stood at 5 µg/mL.

For the compound `CCc1cn([C@@H]2O[C@H](CO)C[C@@H]2F)c(=O)[nH]c1=O`, the inhibition of growth at 100 µg/mL in assay [3] amounted to 25%.

Take `O=c1[nH]c(=O)n([C@@H]2O[C@H](CO)[C@@H](O)[C@@H]2O)cc1CO`: the “growth inhibition (GI)” value in assay [4] was 0%.

For `O=c1[nH]c(=S)c(CO)cn1[C@@H]1O[C@H](CO)[C@@H](O)[C@@H]1O`, in assay [2], the inhibition of growth at 50 µg/mL was 100%. In assay [5], the inhibition of growth at 5 µg/mL came out at 75%. Further, the inhibition of growth at 0.5 µg/mL in assay [8] stood at 50%. Further, in assay [6], the inhibition of growth at 10 µg/mL is 90%. The inhibition of growth at 100 µg/mL in assay [3] was found to be 100%. In addition, the MIC50 in assay [7] was found to be 0.5 µg/mL.

On to `COCc1cn([C@@H]2O[C@H](CO)[C@@H](O)[C@@H]2O)c(=O)nc1N`, for which the inhibition of growth at 50 µg/mL in assay [2] was 60%. Besides, in assay [6], the inhibition of growth at 10 µg/mL turned out to be 50%. Moreover, the inhibition of growth at 100 µg/mL in assay [3] came out at 80%.

Consider `CCc1cn([C@H]2O[C@@H](CO)[C@H](O)[C@H]2F)c(=O)[nH]c1=O` (single isomer, unassigned), for which the “growth inhibition (GI)” value in assay [4] is 0%.

Regarding `CO[C@H]1/C=C/O[C@@]2(C)Oc3c(C)c(O)c4c(O)c(c(/C=N/N5CCN(C)CC5)c(O)c4c3C2=O)NC(=O)/C(C)=C\C=C\[C@H](C)[C@H](O)[C@@H](C)[C@@H](O)[C@@H](C)[C@H](OC(C)=O)[C@@H]1C` [RIFAMPIN], in assay [8], the inhibition of growth at 0.5 µg/mL was 100%.
